From PMC8489793 (ACS chemical biology, 2019)
“Also recorded” adds a separate entry of the source.

Assays:
[1] = system: primary mouse mammary epithelial cells (MECs) organoids; assay: 3D organoid model of normal mammary growth and branching morphogenesis; assay type: cell-based; conditions: for delay in branching morphogenesis: single agent; for organoids killed: 3D branching assay
Outline: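 Primary mouse mammary epithelial cells embedded in Matrigel and stimulated to branch with FGF2. Test compound and/or ZnSO4, or vehicle, added from 48 h. At 144 h, organoids stained with Hoechst (nuclei), calcein AM (live) and SYTOX Orange (dead), then imaged.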

[2] = system: untransformed mouse MECs and MCF-10A cells, in comparison to MCF-7 cells; assay: intracellular Zn^2+ by FluoZin-3, comparison of zinc interactors; assay type: cell-based; conditions: 3 h, absence of exogenous Zn^2+
[3] = system: epidermal growth factor (EGF)-stimulated DNA synthesis; conditions: cited from earlier work
[4] = system: primary metastatic tumor cells derived from malignant pleural effusions (PEs) of breast cancer patients; conditions: 10 μM; PE cells; cited from earlier work
[5] = system: immortalized human mammary epithelial cells (hTERT-HMEC); conditions: 10 μM; cited from earlier work
MCF-7 cells [6] = assay: total cellular Zn^2+ by ICP-AES; assay type: cell-based, human; conditions: 3 h, ZNA or ZNA/ZnSO4
Outline: (§1)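 Total cellular zinc determined by inductively coupled plasma atomic emission spectroscopy after 3 h treatment with test compound alone or together with ZnSO4.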

[7] = system: MCF-10 and MCF-7 cell lines; assay: cell viability; assay type: cell-based, human
Outline: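 Test compound combined with exogenously added transition metal ions. Viability read as cellular ATP content after 24 h of treatment. Mean and SEM of three replicates, each normalized to its respective control.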

[8] = system: cytosolic cathepsin in MCF-7 cells; assay: cytosolic cathepsin activity / cytoplasmic fractionation; assay type: cell-based, human
Outline: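 Cells given test compound plus ZnSO4 for 6 h. Cytoplasmic cathepsin activity then measured with an enzymatic assay and expressed as mean activity relative to control. SEM of three experimental replicates.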

MCF-7 cells [9] = assay: intracellular Zn^2+ by FluoZin-3 and flow cytometry; assay type: cell-based, human
Outline: (§2)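 Intracellular free Zn2+ measured by FluoZin-3 staining and flow cytometry after 1, 3, 24 or 48 h of treatment with test compound, with or without ZnSO4. For MCF-7, an extra 24 h arm included actinomycin D to block transcription. Mean and SEM of three replicates, compared with control.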

[10] = system: PyMT primary tumor organoids; assay: 3D primary tumor organoid culture; assay type: cell-based; conditions: 144 h
Outline: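 PyMT mouse tumor cells embedded as organoids in Matrigel and cultured 144 h. Test compound and/or ZnSO4, or vehicle, present from 48 h to the end. Final staining with Hoechst, calcein AM (live) and SYTOX Orange (dead), then imaged.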

[11] = system: metal trafficking genes in MCF-10A cells; assay: RT-PCR of metal trafficking gene induction; assay type: cell-based, human; conditions: ZNA 30 μM, 3 or 24 h, normalized to GAPDH
Outline: (§3)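 Real-time PCR of metal trafficking gene induction after 3 or 24 h exposure to test compound at 30 μM, run in quadruplicate.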

MCF-10A [12] = assay: cell death by propidium iodide staining and flow cytometry; assay type: cell-based, human
Outline: (§4)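 Cells treated 24 h with test compound combined with ZnSO4, then stained with propidium iodide and analysed by flow cytometry. Mean and SEM of three replicates, normalized to the control sample.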

[13] = system: malignant pleural effusion cells (PE1005339); assay: 12-point dose–response assay in malignant pleural effusion cells; assay type: cell-based, human; conditions: PE1005339 tumor cells; 12-point dose–response; 4 days
Outline: (§5)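 Dose–response after 4 days of treatment in immortalized primary human mammary epithelial cells (hTERT-HMEC) or in primary metastatic, chemoresistant breast cancer cells from a patient's malignant pleural effusion. A 12-point series is stated for the effusion cells. Mean and SD of three replicates.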

[14] = system: transformed and untransformed cell types; assay type: cell-based; conditions: ZNA (30 μM) or clioquinol (30 μM) with ZnSO4; propidium iodide
MCF-10A cells [15] = assay: long-term colony formation after 24 h treatment; assay type: cell-based, human; conditions: 24 h treatment then 3 weeks without compound
Outline: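 Cells treated 24 h, then cultured 21 days in compound-free medium. Surviving colonies stained with crystal violet and quantified. Mean and SD of four replicates.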

MCF-10A [16] = assay: dose–response assay in untransformed mammary epithelial cell line; assay type: cell-based, human; conditions: 5 days
Outline: (§6)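 Viability dose–response after 5 days of treatment in untransformed MCF-10A cells and in MCF-7, T47D and MDA-MB-231 breast cancer lines. Mean and SD of three replicates.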

[17] = system: MT1 and MT2 in renal and hepatic tissue; assay: RT-PCR of metallothionein expression in tissue of treated mice; assay type: in vivo; conditions: 100 mg/kg intraperitoneal, nontumor bearing FVB/NJ mice
Outline: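 Nontumor-bearing FVB/NJ mice received 100 mg/kg test compound intraperitoneally or vehicle, and were sampled 3 or 24 h later. MT1 and MT2 expression in kidney and liver was measured by real-time PCR, normalised to β-actin and expressed relative to controls.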

[18] = system: caspase 3/7, 8, or 9 activity in T47D, MDA-MB-231, and MCF-10A; assay: quantification of caspase activity; assay type: cell-based, human; conditions: 6 or 72 h
Outline: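 Caspase activity quantified after 6 or 72 h exposure to test compound with ZnSO4; staurosporine used as positive control. Mean and SD of three replicates.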

MCF-7 cells [19] = assay: cellular proliferation by EdU incorporation; assay type: cell-based, human; conditions: 6 h
Outline: (§7)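 Proliferation measured as percent EdU incorporation after 6 h with test compound (30 μM) and/or ZnSO4 (30 μM). Mean and SEM of three experimental replicates; compared against control.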

hTERT-HMEC = assay: dose–response assay in immortalized mammary epithelial cells; assay type: cell-based, human; conditions: therapeutic window; hTERT-HMEC per Figure 2C; 4 days
Outline: as §5

MCF-10A and MCF-7 cells = assay: evaluation of focused library; assay type: cell-based, human; conditions: MCF-7 versus MCF-10A; listed as compound 4
Outline: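 MCF-7 breast cancer and untransformed MCF-10A mammary epithelial cells were given a range of test compound concentrations to generate dose–response curves. MCF-7 EC50 was the mean of three replicates. ΔAUC was the difference in area under the curve between MCF-7 and MCF-10A.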

MCF-10A cells [20] = assay: cellular proliferation by EdU incorporation; assay type: cell-based, human; conditions: 6 h
Outline: as §7

MCF-7 cells [21] = assay: FluoZin-3 and LysoTracker colocalization; assay type: cell-based, human; conditions: ZNA (30 μM) and ZnSO4 (30 μM), 2 h
Outline: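 Cells exposed 2 h to test compound (30 μM) and/or ZnSO4 (30 μM). Costained with FluoZin-3 (zinc), LysoTracker (lysosomes) and Hoechst, then imaged by fluorescence microscopy. Overlap of FluoZin-3 and LysoTracker signals quantified.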

PyMT mammary tumors = assay: transplanted PyMT mouse mammary tumor model; assay type: in vivo
Outline: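 PyMT-expressing mouse mammary cells were transplanted into the fat pads of 3-week-old female FVB mice. Tumour-bearing mice were assigned to four groups for 21 days: test compound 100 mg/kg i.p. once daily, 25 mM ZnSO4 continuously in drinking water, both, or PBS i.p. once daily. Mice were euthanised at 2 cm tumour diameter, and Kaplan–Meier survival analysis was used.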

MCF-10A cells [22] = assay: total cellular Zn^2+ by ICP-AES; assay type: cell-based, human; conditions: cotreatment with Zn^2+
Outline: as §1

[23] = system: MCF-7, T47D, and MDA-MB231 breast cancer cell lines; assay: dose–response assays in breast cancer cell lines; assay type: cell-based, human; conditions: malignant cell lines; 5 days
Outline: as §6

cancer cells = assay: long-term colony formation after 24 h treatment; assay type: cell-based, human; conditions: 24 h treatment then 3 weeks without compound
Outline: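 Cells were exposed to test compound for 24 h, then grown in compound-free medium for 21 days. Colonies were stained with crystal violet and quantified, and the mean and standard deviation of four replicates were reported.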

MCF-7 cells [24] = assay: cell death by propidium iodide staining and flow cytometry; assay type: cell-based, human; conditions: cotreatment with ZnSO4, within 24 h
Outline: as §4

[25] = system: metal trafficking genes in MCF-7 cells; assay: RT-PCR of metal trafficking gene induction; assay type: cell-based, human; conditions: ZNA 30 μM, 3 or 24 h, normalized to GAPDH
Outline: as §3

MCF-10A cells [26] = assay: intracellular Zn^2+ by FluoZin-3 and flow cytometry; assay type: cell-based, human
Outline: as §2

[27] = system: a variety of cancer cell lines; conditions: read-out: IC50s; cited from earlier work
[28] = system: transformed and untransformed cells; assay: cell viability; assay type: cell-based; conditions: 48 h; ATP quantification

Compound: O=S(=O)([O-])[O-].[Zn+2] [ZnSO4]
- delay in branching morphogenesis [1]: 24 h

Compound: naamidine A
- intracellular Zn^2+ levels (FluoZin-3) [2]: decreased or unchanged
- inhibition of EGF-stimulated DNA synthesis [3]: submicromolar
- organoids killed ([1]; compound alone): 100%
- effect of exogenous ZnSO4 on cytotoxic effects in organoids ([1]; with exogenous ZnSO4): rescued the cytotoxic effects
- decrease in cell viability [4]: 100%
- decrease in cell viability [5]: 100%

Compound: COc1ccc(-c2c(Cc3ccccc3)[nH]/c(=N\C(=O)c3ccccc3F)n2C)cc1 [ZNA, zinaamidole A]
- total cellular Zn^2+ (ICP-AES) (MCF-7 cells [6]): increase in total cellular Zn^2+
- effect on cell viability in combination with Zn^2+ ([7]; MCF-10A and MCF-7, 24 h, ATP): highly synergistic and cancer selective
- effect on cell viability in cotreatment with Cu^2+ ([7]; MCF-10 and MCF-7, 24 h, ATP): nonselective cell death
- effect on cell viability with Ni, Co, and Mn compared to ZNA alone ([7]; broader series of metals): minimal changes in cell viability
- effect on cell viability in combination with Fe^2+ ([7]; untransformed and transformed cell lines, 24 h, ATP): relatively little effect
- cytosolic cathepsin activity ([8]; MCF-7, combination of ZNA and ZnSO4, 6 h): significant increase
- cytosolic cathepsins B, D, and L relative to untreated cells ([8]; MCF-7s, ZNA/ZnSO4, cytoplasmic fractionation): increase
- intracellular Zn^2+ on cotreatment with Actinomycin D versus ZNA-alone (MCF-7 cells [9]; 24 h, with ACTD): statistically significant increase
- increase in FluoZin-3 fluorescence (intracellular Zn^2+) (MCF-7 cells [9]; 48 h, no exogenous Zn^2+): 13 fold
- intracellular Zn^2+ concentration (FluoZin-3) (MCF-7 cells [9]; in the presence of 30 μM Zn^2+, 3 h): 170 times
- organoids with strong cell extrusion phenotype ([10]; ZNA-alone): about 70%
- organoids to which treatment was cytotoxic ([10]; ZNA/ZnSO4 cotreatment): over 80%
- metal trafficking gene expression [11]: 5 fold
- cell death (MCF-10A [12]; ZNA alone, 24 h): unaffected
- cell death (MCF-10A [12]; combination with ZnSO4, 24 h): unaffected
- EC50 [13]: 4.12 µM
- cytotoxic effect of combination with ZnSO4, time-course [14]: only observed in the transformed cell line
- effect on long-term proliferative potential (colonies) (MCF-10A cells [15]): greatly attenuated
- sensitivity (cell viability) (MCF-10A [16]): reduced sensitivity
- MT1 and MT2 expression versus control treated mice ([17]; 3 h): increased
- MT1 and MT2 expression ([17]; 24 h): decreased
- caspase 3/7, 8, or 9 activity ([18]; ZNA alone, MDA-MB-231, MCF-10A): either minimal or not observed
- caspase 3/7, 8, or 9 activity ([18]; ZNA/ZnSO4, MDA-MB-231, MCF-10A): either minimal or not observed
- EdU incorporation (MCF-7 cells [19]; ZNA (30 μM)/ZnSO4 (30 μM)): complete block
- EdU incorporation (MCF-7 cells [19]; ZNA alone 30 μM): only a partial reduction
- IC50 (hTERT-HMEC): > 100 µM
- potency and selectivity (EC50 in MCF-7, ΔAUC between MCF-7 and MCF-10A) (MCF-10A and MCF-7 cells): significant increase in potency and selectivity; also recorded: greatest balance of potency and selectivity
- organoids healthy with no visible extruding cells ([1]; combination ZNA/ZnSO4, 144 h): Greater than 60%
- organoids with either full or partial branching ([1]; combination ZNA/ZnSO4, 144 h): approximately 90%
- delay in branching morphogenesis [1]: 24 h
- EdU incorporation (MCF-10A cells [20]; ZNA (30 μM)/ZnSO4 (30 μM)): only partially inhibiting
- EdU incorporation (MCF-10A cells [20]; ZNA alone 30 μM): only a partial reduction
- FluoZin-3 and LysoTracker overlap (MCF-7 cells [21]): significant increase
- survival versus control-treated or ZnSO4-only groups (PyMT mammary tumors; ZNA 100 mg/kg i.p. once a day plus 25 mM ZnSO4 in drinking water, 21 days): significant survival advantage
- general toxicity, adverse reactions, body weight (PyMT mammary tumors; ZNA 100 mg/kg i.p. once a day, 21 days): no general toxicity, adverse reactions, or decreases in body weight
- survival versus control-treated or ZnSO4-only groups (PyMT mammary tumors; ZNA alone 100 mg/kg i.p. once a day for 21 days): significant survival advantage
- general toxicity, adverse reactions, body weight (PyMT mammary tumors; combination of ZNA and ZnSO4, 21 days): no general toxicity, adverse reactions, or decreases in body weight
- total cellular Zn^2+ (ICP-AES) (MCF-10A cells [22]): below detectable levels
- cell viability [23]: decreased cell viability
- long-term proliferative potential (colonies) (cancer cells): significantly affected long-term proliferative potential
- cell death (MCF-7 cells [24]): > 80%
- metal trafficking gene expression [25]: 75 fold
- increase in intracellular Zn^2+ (FluoZin-3) (MCF-10A cells [26]; 48 h, no exogenous Zn^2+): 2 fold
- intracellular Zn^2+ level versus vehicle control (FluoZin-3) (MCF-10A cells [26]; cotreatment with Zn^2+): less than 10 fold

Compound: Oc1c(I)cc(Cl)c2cccnc12 [clioquinol]
- IC50 [27]: 5 to 50 µM
- toxicity of combination with ZnSO4 [28]: toxic to both transformed and untransformed cells
- intracellular Zn^2+ levels (FluoZin-3) [2]: increase in intracellular Zn^2+
- cytotoxic effect of combination with ZnSO4, time-course [14]: cytotoxic toward all cell types tested
- organoids killed ([1]; compound alone): 100%
- organoids killed ([1]; with ZnSO4): 100%
